In ChEMBL document CHEMBL1140881, “Discovery of 13-oxa prostaglandin analogs as antiglaucoma agents: synthesis and biological activity” (Bioorg Med Chem, 2009):
Values belong to the compound of their own block, whether it stands above or below them. Calls of active or inactive are those of the source. The rule behind the calls is not given here.

What was measured:
[1] = target: Prostaglandin F2-alpha receptor (Bos taurus, UniProt P37289); assay: Displacement of [3H]PGF2 alpha from FP receptor in bovine corpus luteum membrane; format: cell membranes
Sequence of Prostaglandin F2-alpha receptor (Bos taurus, UniProt P37289) (P37289 whole entry): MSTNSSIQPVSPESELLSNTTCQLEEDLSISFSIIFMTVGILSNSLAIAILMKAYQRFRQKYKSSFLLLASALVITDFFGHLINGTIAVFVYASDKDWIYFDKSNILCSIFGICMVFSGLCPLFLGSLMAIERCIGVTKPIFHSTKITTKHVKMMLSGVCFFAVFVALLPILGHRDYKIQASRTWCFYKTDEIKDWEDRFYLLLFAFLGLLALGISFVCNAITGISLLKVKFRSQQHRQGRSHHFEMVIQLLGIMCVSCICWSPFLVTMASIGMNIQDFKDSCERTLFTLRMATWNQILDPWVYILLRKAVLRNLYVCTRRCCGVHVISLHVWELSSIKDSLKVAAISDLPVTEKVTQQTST
How it was run: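 Nonspecific binding was set with 10 µM unlabeled PGF2α or cloprostenol. Bound and free ligand were separated by vacuum filtration on PEI-soaked GF/B filters and counted. Ki came from nonlinear fitting across several experiments.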

[2] = target: Prostaglandin F2-alpha receptor (Mus musculus, UniProt P43117); assay: Agonist activity at FP receptor in Swiss mouse 3T3 cells assessed as [3H]-IP accumulation by scintillation counting; format: functional, cell-based
Sequence of Prostaglandin F2-alpha receptor (Mus musculus, UniProt P43117) (P43117 whole entry): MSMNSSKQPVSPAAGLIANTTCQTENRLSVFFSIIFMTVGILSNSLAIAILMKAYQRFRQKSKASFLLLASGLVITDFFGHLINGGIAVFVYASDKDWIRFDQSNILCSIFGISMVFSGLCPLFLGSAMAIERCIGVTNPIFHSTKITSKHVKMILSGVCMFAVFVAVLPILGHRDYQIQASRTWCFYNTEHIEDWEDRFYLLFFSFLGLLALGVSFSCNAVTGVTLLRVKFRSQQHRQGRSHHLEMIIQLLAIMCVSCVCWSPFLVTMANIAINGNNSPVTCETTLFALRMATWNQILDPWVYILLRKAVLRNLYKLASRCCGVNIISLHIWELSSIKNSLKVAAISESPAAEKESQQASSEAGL
How it was run: (§1)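 Swiss 3T3 mouse fibroblasts carry an endogenous FP receptor. They were rinsed in DMEM/F-12 with 10 mM LiCl, then exposed to agonist or vehicle in that medium for 60 min at 37 °C. The reaction was stopped with ice-cold 0.1 M formic acid. Total [3H]-IPs were eluted with ammonium formate in formic acid and counted by scintillation. EC50 and Emax came from nonlinear fits of concentration-response curves pooled from several experiments.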

[3] = target: Prostaglandin F2-alpha receptor (Mus musculus) (UniProt P43117); assay: Agonist activity at FP receptor in Swiss mouse 3T3 cells assessed as [3H]-IP accumulation by scintillation counting relative to control; format: functional, cell-based; how it was run: as §1
Sequence of Prostaglandin F2-alpha receptor (Mus musculus) (P43117 whole entry): as above

Oryctolagus cuniculus [4] = species: Oryctolagus cuniculus; assay: Effect on ocular irritation in New Zealand albino rabbit assessed as incidence of ocular discharge at 0.03 ug after 1 to 5 hrs; format: functional, Eye
How it was run: (§2)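 Topical single 30 µL drop into both eyes of each of five rabbits, doses 0.03–100 µg. Vehicle was trimethamine/boric acid buffer with 4.6% mannitol, HCO-40, 0.01% EDTA and 0.01% benzalkonium chloride, pH 7.4. Eyes were scored at 1, 2, 3 and 5 h. The percent of eyes scoring +2 or greater, pooled across all time points, is reported as study % incidence. Qualitative, with no statistics.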

Oryctolagus cuniculus [5] = species: Oryctolagus cuniculus; assay: Effect on ocular irritation in New Zealand albino rabbit assessed as incidence of conjunctival hyperemia at 0.1 ug after 1 to 5 hrs; format: functional, Conjunctiva; how it was run: as §2
Oryctolagus cuniculus [6] = species: Oryctolagus cuniculus; assay: Effect on ocular irritation in New Zealand albino rabbit assessed as incidence of conjunctival swelling at 0.1 ug after 1 to 5 hrs; format: functional, Conjunctiva; how it was run: as §2
Oryctolagus cuniculus [7] = species: Oryctolagus cuniculus; assay: Effect on ocular irritation in New Zealand albino rabbit assessed as incidence of ocular discharge at 0.1 ug after 1 to 5 hrs; format: functional, Eye; how it was run: as §2
Oryctolagus cuniculus [8] = species: Oryctolagus cuniculus; assay: Effect on ocular irritation in New Zealand albino rabbit assessed as incidence of conjunctival hyperemia at 0.3 ug after 1 to 5 hrs; format: functional, Conjunctiva; how it was run: as §2
Oryctolagus cuniculus [9] = species: Oryctolagus cuniculus; assay: Effect on ocular irritation in New Zealand albino rabbit assessed as incidence of conjunctival swelling at 0.3 ug after 1 to 5 hrs; format: functional, Conjunctiva; how it was run: as §2
Oryctolagus cuniculus [10] = species: Oryctolagus cuniculus; assay: Effect on ocular irritation in New Zealand albino rabbit assessed as incidence of ocular discharge at 0.3 ug after 1 to 5 hrs; format: functional, Eye; how it was run: as §2
Oryctolagus cuniculus [11] = species: Oryctolagus cuniculus; assay: Effect on ocular irritation in New Zealand albino rabbit assessed as incidence of conjunctival hyperemia at 1 ug after 1 to 5 hrs; format: functional, Conjunctiva; how it was run: as §2
Oryctolagus cuniculus [12] = species: Oryctolagus cuniculus; assay: Effect on ocular irritation in New Zealand albino rabbit assessed as incidence of conjunctival swelling at 1 ug after 1 to 5 hrs; format: functional, Conjunctiva; how it was run: as §2
Oryctolagus cuniculus [13] = species: Oryctolagus cuniculus; assay: Effect on ocular irritation in New Zealand albino rabbit assessed as incidence of ocular discharge at 1 ug after 1 to 5 hrs; format: functional, organism-based, Eye; how it was run: as §2
Oryctolagus cuniculus [14] = species: Oryctolagus cuniculus; assay: Effect on ocular irritation in New Zealand albino rabbit assessed as incidence of conjunctival hyperemia at 3 ug after 1 to 5 hrs; format: functional, Conjunctiva; how it was run: as §2
Oryctolagus cuniculus [15] = species: Oryctolagus cuniculus; assay: Effect on ocular irritation in New Zealand albino rabbit assessed as incidence of conjunctival swelling at 3 ug after 1 to 5 hrs; format: functional, Conjunctiva; how it was run: as §2
Oryctolagus cuniculus [16] = species: Oryctolagus cuniculus; assay: Effect on ocular irritation in New Zealand albino rabbit assessed as incidence of ocular discharge at 3 ug after 1 to 5 hrs; format: functional, Eye; how it was run: as §2
Oryctolagus cuniculus [17] = species: Oryctolagus cuniculus; assay: Effect on ocular irritation in New Zealand albino rabbit assessed as incidence of conjunctival hyperemia at 10 ug after 1 to 5 hrs; format: functional, Conjunctiva; how it was run: as §2
Oryctolagus cuniculus [18] = species: Oryctolagus cuniculus; assay: Effect on ocular irritation in New Zealand albino rabbit assessed as incidence of conjunctival swelling at 10 ug after 1 to 5 hrs; format: functional, Conjunctiva; how it was run: as §2
Oryctolagus cuniculus [19] = species: Oryctolagus cuniculus; assay: Effect on ocular irritation in New Zealand albino rabbit assessed as incidence of ocular discharge at 10 ug after 1 to 5 hrs; format: functional, Eye; how it was run: as §2
Oryctolagus cuniculus [20] = species: Oryctolagus cuniculus; assay: Effect on ocular irritation in New Zealand albino rabbit assessed as incidence of conjunctival hyperemia at 30 ug after 1 to 5 hrs; format: functional, Conjunctiva; how it was run: as §2
Oryctolagus cuniculus [21] = species: Oryctolagus cuniculus; assay: Effect on ocular irritation in New Zealand albino rabbit assessed as incidence of conjunctival swelling at 30 ug after 1 to 5 hrs; format: functional, Conjunctiva; how it was run: as §2
Oryctolagus cuniculus [22] = species: Oryctolagus cuniculus; assay: Effect on ocular irritation in New Zealand albino rabbit assessed as incidence of ocular discharge at 30 ug after 1 to 5 hrs; format: functional, Eye; how it was run: as §2
Felis catus [23] = species: Felis catus; assay: Acute […] response in normotensive cat assessed as AUC (1 to 5 hrs) at 0.1 ug; format: functional
How it was run: (§3)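 Conscious cats held in cat bags under uniform room lighting. Horizontal pupil diameter read with a hand-held micrometer, then again at 0.5, 1, 1.5, 2, 2.5, 3, 4 and 5 h after topical dosing. The AUC of pupil diameter change versus time over 1–5 h was computed from group averages. Ranking is qualitative, with no statistics.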

Felis catus [24] = species: Felis catus; assay: Acute […] response in normotensive cat assessed as AUC (1 to 5 hrs) at 0.3 ug; format: functional; how it was run: as §3
Felis catus [25] = species: Felis catus; assay: Acute […] response in normotensive cat assessed as AUC (1 to 5 hrs) at 1 ug; format: functional; how it was run: as §3
Felis catus [26] = species: Felis catus; assay: Toxicity in normotensive cat assessed as ocular irritation; format: organism-based, Eye; conditions: in vivo
Felis catus [27] = species: Felis catus; assay: Toxicity in normotensive cat assessed as discomfort; format: organism-based; conditions: in vivo
Oryctolagus cuniculus [28] = species: Oryctolagus cuniculus; assay: Effect on ocular irritation in New Zealand albino rabbit assessed as incidence of conjunctival swelling at 0.03 ug after 1 to 5 hrs; format: functional, Conjunctiva; how it was run: as §2
Oryctolagus cuniculus [29] = species: Oryctolagus cuniculus; assay: Effect on ocular irritation in New Zealand albino rabbit assessed as incidence of conjunctival hyperemia at 0.03 ug after 1 to 5 hrs; format: functional, Conjunctiva; how it was run: as §2
Macaca fascicularis [30] = species: Macaca fascicularis; assay: Induction of miosis in monkey; conditions: cynomolgus monkey, in vivo
Macaca fascicularis [31] = species: Macaca fascicularis; assay: Toxicity in monkey assessed as drug tolerance; conditions: cynomolgus monkey, in vivo
Macaca fascicularis [32] = species: Macaca fascicularis; assay: Inhibition of intraocular pressure in hypertensive monkey at 1 ug, bid; conditions: Eye
Macaca fascicularis [33] = species: Macaca fascicularis; assay: Inhibition of intraocular pressure in hypertensive monkey at 3 ug, bid after 5th dose; set-up: scale not given: the % may be the effect or the level left
Macaca fascicularis [34] = species: Macaca fascicularis; assay: Inhibition of intraocular pressure in hypertensive monkey at 3 ug after first instillation; set-up: scale not given: the % may be the effect or the level left
Macaca fascicularis [35] = species: Macaca fascicularis; assay: Inhibition of intraocular pressure in hypertensive monkey at 3 ug, bid after 4th dose measured after 16 hrs; set-up: scale not given: the % may be the effect or the level left
Oryctolagus cuniculus [36] = species: Oryctolagus cuniculus; assay: Effect on ocular irritation in New Zealand albino rabbit assessed as incidence of conjunctival hyperemia at 1.8 ug after 1 to 5 hrs; format: functional, Conjunctiva; how it was run: as §2
Oryctolagus cuniculus [37] = species: Oryctolagus cuniculus; assay: Effect on ocular irritation in New Zealand albino rabbit assessed as incidence of conjunctival swelling 1.8 ug after 1 to 5 hrs; format: functional, Conjunctiva; how it was run: as §2
Oryctolagus cuniculus [38] = species: Oryctolagus cuniculus; assay: Effect on ocular irritation in New Zealand albino rabbit assessed as incidence of ocular discharge 1.8 ug after 1 to 5 hrs; format: functional, Eye; how it was run: as §2

Compound: O=C(O)CCC/C=C\C[C@@H]1[C@@H](OC[C@@H](O)COc2cccc(Cl)c2)[C@H](O)C[C@@H]1O
Ki [1]: 680 nM
EC50 [2]: 52.4 nM
Activity [3]: 62%

Compound: O=C(O)CCC/C=C\C[C@@H]1[C@@H](OC[C@H](O)COc2cccc(Cl)c2)[C@H](O)C[C@@H]1O
Ki [1]: 140 nM
EC50 [2]: 62.2 nM
Activity [3]: 86%

Compound: O=C(O)CCC/C=C\C[C@@H]1[C@@H](OC[C@H](O)COc2ccccc2)[C@H](O)C[C@@H]1O
Ki [1]: 87 nM
EC50 [2]: 68.6 nM
Activity [3]: 67%

Compound: CCCCC[C@H](O)/C=C/[C@@H]1[C@@H](C/C=C\CCCC(=O)O)[C@@H](O)C[C@H]1O [DINOPROST]
Activity (Oryctolagus cuniculus [11]): 100%
Activity (Oryctolagus cuniculus [12]): 40%

Compound: O=C(O)CCC/C=C\C[C@@H]1[C@@H](CC[C@@H](O)CCc2ccccc2)[C@H](O)C[C@@H]1O [LATANOPROST ACID]
Ki [1]: 98 nM
EC50 [2]: 31.7 nM
Activity [3]: 85%
Activity (Oryctolagus cuniculus [36]): 45%
Activity (Oryctolagus cuniculus [37]): 40%
Activity (Oryctolagus cuniculus [38]): 20%

Compound: O=C(O)CCC/C=C\C[C@@H]1[C@@H](OC[C@@H](O)COc2ccccc2)[C@H](O)C[C@@H]1O
Ki [1]: 120 nM
EC50 [2]: 294 nM
Activity [3]: 67%

Further lines, with some results ahead:

Ki [1]: 72 nM
EC50 [2]: 1.9 nM
Activity [3]: 78%
Compound: O=C(O)CCC/C=C\C[C@@H]1[C@@H](OC[C@@H](O)CCc2cccc(C(F)(F)F)c2)[C@H](O)C[C@@H]1O

Ki [1]: 130 nM
EC50 [2]: 5.7 nM
Activity [3]: 82%
Compound: O=C(O)CCC/C=C\C[C@@H]1[C@@H](OC[C@H](O)CCc2cccc(C(F)(F)F)c2)[C@H](O)C[C@@H]1O

Activity (Macaca fascicularis [30]): Not Active
Compound: CC(C)OC(=O)CCC/C=C\C[C@@H]1[C@@H](OC[C@@H](O)CCc2cccc(C(F)(F)F)c2)[C@H](O)C[C@@H]1O
Activity (Oryctolagus cuniculus [4]): 5%
Activity (Oryctolagus cuniculus [5]): 13%
Activity (Oryctolagus cuniculus [6]): 38%
Activity (Oryctolagus cuniculus [7]): 3%
Activity (Oryctolagus cuniculus [8]): 8%
Activity (Oryctolagus cuniculus [9]): 25%
Activity (Oryctolagus cuniculus [10]): 3%
Activity (Oryctolagus cuniculus [11]): 13%
Activity (Oryctolagus cuniculus [12]): 30%
Activity (Oryctolagus cuniculus [13]): 5%
Activity (Oryctolagus cuniculus [14]): 25%
Activity (Oryctolagus cuniculus [15]): 8%
Activity (Oryctolagus cuniculus [16]): 0%
Activity (Oryctolagus cuniculus [17]): 23%
Activity (Oryctolagus cuniculus [18]): 35%
Activity (Oryctolagus cuniculus [19]): 15%
Activity (Oryctolagus cuniculus [20]): 73%
Activity (Oryctolagus cuniculus [21]): 45%
Activity (Oryctolagus cuniculus [22]): 0%
Activity (Felis catus [23]): 3.12
Activity (Felis catus [24]): 6.57
Activity (Felis catus [25]): 10.2
Activity (Felis catus [26]): Non-toxic
Activity (Felis catus [27]): Non-toxic
Activity (Oryctolagus cuniculus [28]): 23%
Activity (Oryctolagus cuniculus [29]): 13%
Activity (Macaca fascicularis [31]): Not Active
Activity (Macaca fascicularis [32]): inactive
Activity (Macaca fascicularis [33]): 30%
Activity (Macaca fascicularis [34]): 22%
Activity (Macaca fascicularis [35]): 21%
